Test results published in ChEMBL document CHEMBL1153570, “Synthesis and antitubercular screening of imidazole derivatives” (2009).
≈ marks a conversion by molar mass, not a printed value.

What was measured:
Assay type in all cases: functional
[1] = system: Mycobacterium tuberculosis; test: Antimycobacterial activity against Mycobacterium tuberculosis H37Ra after 5 days by microplate alamar blue assay; details: 120 h
Procedure, shortened: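 Log-phase M. tuberculosis H37Ra diluted to final OD550 0.05 in Sauton's medium. Compounds in DMSO, twofold dilutions from […]. Incubated at 37 °C/5% CO2 for 5 days, alamar blue added on day 5, incubated overnight. Fluorescence read-out.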

[2] = system: Mycobacterium tuberculosis; test: Antimycobacterial activity against Mycobacterium tuberculosis H37Rv by agar microdilution assay
Procedure, shortened: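 H37Rv from L–J medium suspended in 0.85% saline with 0.05% Tween-80. Twofold compound dilutions in OADC-supplemented 7H10 agar slants, preincubated 24 h at 37 °C, then streaked with 5 × 10⁴ bacilli per tube. Incubated at 37 °C and growth read after 30 days against drug-free controls. MIC taken as the concentration giving complete inhibition of colonies.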

[3] = system: Mycobacterium tuberculosis; test: Antitubercular activity against Mycobacterium tuberculosis H37Rv after 5 to 8 days by BACTEC radiometric assay
Procedure, shortened: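 H37Rv from L–J slants homogenized with glass beads and adjusted to McFarland 1. Primary inoculum grown in BACTEC 12B vial to GI 500–700, then 0.1 ml added to 4 ml 12B broth containing compound. A 1:100-inoculum control vial was included. Incubated at 37 °C with daily GI readings; read one more day after the 1:100 control reached GI 30.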

| SMILES | MIC [1] [µg/mL] | MIC [2] [µg/mL] | MIC [3] [µg/mL] |
| --- | --- | --- | --- |
| CC[C@@H](CO)NCCN[C@@H](CC)CO [ETHAMBUTOL] | 1.5 (≈ 7.34 µM) | 1.5 (≈ 7.34 µM) | – |
| c1ccc(Cn2cnc3ccccc32)cc1 | > 12.5 | > 12.5 | – |
| c1ccc(CNCCn2ccnc2)cc1 | 12.5 (≈ 62.1 µM) | 12.5 (≈ 62.1 µM) | – |
| CCOC(=O)CCn1ccnc1 | – | > 12.5 | – |
| C=CCc1cnc(CCC)n1CCCn1ccnc1CCC | > 12.5 | 25 (≈ 83.2 µM) | – |
| CCCCNC(=O)Cn1ccnc1 | > 12.5 | > 12.5 | – |
| c1cn(CCCCCn2ccnc2)cn1 | > 12.5 | > 12.5 | – |
| NNC(=O)c1ccncc1 [ISONIAZID] | 0.65 (≈ 4.74 µM) | 0.65 (≈ 4.74 µM) | – |
| CCCc1nccn1CCCn1ccnc1CCC | > 12.5 | – | 6.25 (≈ 24 µM) |
| OCCn1ccnc1 | > 12.5 | > 12.5 | – |
| CCCc1nccn1C(CC(=O)OCC)C1O[C@H]2OC(C)(C)O[C@H]2[C@@H]1OCc1ccccc1 (stereo not given in full) | 50 (≈ 109 µM) | 50 (≈ 109 µM) | – |
| c1cn(CCCn2ccnc2)cn1 | > 12.5 | > 12.5 | – |
| CCCCCCNC(=O)Cn1ccnc1 | 25 (≈ 119 µM) | > 12.5 | – |
| CCOC(=O)CC(C1O[C@H]2OC(C)(C)O[C@H]2[C@@H]1OCc1ccccc1)n1ccnc1 (stereo not given in full) | 50 (≈ 120 µM) | 50 (≈ 120 µM) | – |
| CCOC(=O)CC(C1O[C@H]2OC(C)(C)O[C@H]2[C@@H]1OC)n1ccnc1 (stereo not given in full) | 25 (≈ 73.4 µM) | 25 (≈ 73.4 µM) | – |
| Clc1ccc(Cn2cnc3ccccc32)cc1Cl | > 12.5 | > 12.5 | – |
| CCCCCCCNC(=O)Cn1ccnc1 | > 12.5 | > 12.5 | – |
| Clc1ccc(Cn2ccnc2)cc1Cl | > 12.5 | – | – |
| CCOC(=O)Cn1ccnc1 | > 12.5 | > 6.25 | – |
| O=C(Cn1ccnc1)NCc1ccccc1 | > 12.5 | > 12.5 | – |
| CCCc1nccn1C(CC(=O)OCC)C1O[C@H]2OC(C)(C)O[C@H]2[C@@H]1OC (stereo not given in full) | 25 (≈ 65.4 µM) | 25 (≈ 65.4 µM) | – |
